According to ChEMBL document CHEMBL3272198, “Preparation and in vitro antifungal activities of some quinolizidine derived hemiaminals and beta-tert-amino sulfides” (1976):
The source made the active and inactive calls. The calls are words filed in the database; no cut-off is given here.

Tests used:
Type in all cases: functional
[1] = test system: Histoplasma capsulatum; assay: Antifungal activity against Histoplasma capsulatum Darling isolate 1106 at 80 ug/ml after 2 weeks (reference value: 25 mm)
[2] = test system: Blastomyces dermatitidis; assay: Antifungal activity against Blastomyces dermatitidis Gilchrist & Stokes isolate 1099 at 80 ug/ml after 1 week (reference value: 14 mm)
[3] = test system: Histoplasma capsulatum; assay: Antifungal activity against Histoplasma capsulatum Darling isolate 1098 at 20 ug/ml after 2 weeks (reference value: 21 mm); conditions: Darling isolate 1098, 336 h, read-out: DIZ
[4] = test system: Histoplasma capsulatum; assay: Antifungal activity against Histoplasma capsulatum Darling isolate 1106 at 100 ug/ml after 1 week (reference value: 14 mm)
[5] = test system: Histoplasma capsulatum; assay: Antifungal activity against Histoplasma capsulatum Darling isolate 1106 at 40 ug/ml after 3 weeks (reference value: 31 mm); conditions: Darling isolate 1106, 504 h, read-out: DIZ
[6] = test system: Blastomyces dermatitidis; assay: Antifungal activity against Blastomyces dermatitidis Gilchrist & Stokes isolate 1099 at 10 ug/ml after 3 weeks (reference value: 34 mm); conditions: Gilchrist & Stokes isolate 1099, 504 h, read-out: DIZ
Method in brief: (§1)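 Mycelial phase grown on Sabouraud dextrose agar at 25°C. Agar pH was set to 6 before the test solution was added and was 5.0-5.5 after. Test solutions contained HOAc and Me2SO, and solvent and blank controls were included. Each quadrant was center-inoculated with a 2 × 2 mm piece of a 2-week-old mycelial culture. Colony diameter was measured weekly for 3 weeks and reported as total increments (mm). Duplicates were run.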

[7] = test system: Histoplasma capsulatum; assay: Antifungal activity against Histoplasma capsulatum Darling isolate 1098 at 80 ug/ml after 1 week (reference value: 12 mm)
[8] = test system: Histoplasma capsulatum; assay: Antifungal activity against Histoplasma capsulatum Darling isolate 1106 at 10 ug/ml after 1 week (reference value: 14 mm); conditions: Darling isolate 1106, 168 h, read-out: DIZ
[9] = test system: Histoplasma capsulatum; assay: Antifungal activity against Histoplasma capsulatum Darling isolate 1106 at 10 ug/ml after 3 weeks (reference value: 31 mm); conditions: Darling isolate 1106, 504 h, read-out: DIZ
[10] = test system: Blastomyces dermatitidis; assay: Antifungal activity against Blastomyces dermatitidis Gilchrist & Stokes isolate 1107 at 40 ug/ml after 1 week (reference value: 20 mm)
[11] = test system: Blastomyces dermatitidis; assay: Antifungal activity against Blastomyces dermatitidis Gilchrist & Stokes isolate 1107 at 80 ug/ml after 3 weeks (reference value: 40 mm); conditions: Gilchrist & Stokes isolate 1107, 504 h, read-out: DIZ; method in brief: as §1
[12] = test system: Blastomyces dermatitidis; assay: Antifungal activity against Blastomyces dermatitidis Gilchrist & Stokes isolate 1107 at 20 ug/ml after 1 week (reference value: 20 mm); method in brief: as §1
[13] = test system: Blastomyces dermatitidis; assay: Antifungal activity against Blastomyces dermatitidis Gilchrist & Stokes isolate 1107 at 60 ug/ml after 1 week (reference value: 20 mm)
[14] = test system: Blastomyces dermatitidis; assay: Antifungal activity against Blastomyces dermatitidis Gilchrist & Stokes isolate 1099 at 60 ug/ml after 3 weeks (reference value: 34 mm); conditions: Gilchrist & Stokes isolate 1099, 504 h, read-out: DIZ; method in brief: as §1
[15] = test system: Histoplasma capsulatum; assay: Antifungal activity against Histoplasma capsulatum Darling isolate 1106 at 10 ug/ml after 2 weeks (reference value: 25 mm); conditions: Darling isolate 1106, 336 h, read-out: DIZ
[16] = test system: Blastomyces dermatitidis; assay: Antifungal activity against Blastomyces dermatitidis Gilchrist & Stokes isolate 1107 at 100 ug/ml after 1 week (reference value: 20 mm)
[17] = test system: Histoplasma capsulatum; assay: Antifungal activity against Histoplasma capsulatum Darling isolate 1098 at 80 ug/ml after 3 weeks (reference value: 28 mm)
[18] = test system: Blastomyces dermatitidis; assay: Antifungal activity against Blastomyces dermatitidis Gilchrist & Stokes isolate 1107 at 60 ug/ml after 3 weeks (reference value: 40 mm); conditions: Gilchrist & Stokes isolate 1107, 504 h, read-out: DIZ; method in brief: as §1
[19] = test system: Histoplasma capsulatum; assay: Antifungal activity against Histoplasma capsulatum Darling isolate 1106 at 20 ug/ml after 2 weeks (reference value: 25 mm); conditions: Darling isolate 1106, 336 h, read-out: DIZ
[20] = test system: Blastomyces dermatitidis; assay: Antifungal activity against Blastomyces dermatitidis Gilchrist & Stokes isolate 1099 at 10 ug/ml after 2 weeks (reference value: 27 mm); conditions: Gilchrist & Stokes isolate 1099, 336 h, read-out: DIZ; method in brief: as §1
[21] = test system: Blastomyces dermatitidis; assay: Antifungal activity against Blastomyces dermatitidis Gilchrist & Stokes isolate 1107 at 80 ug/ml after 1 week (reference value: 20 mm)
[22] = test system: Blastomyces dermatitidis; assay: Antifungal activity against Blastomyces dermatitidis Gilchrist & Stokes isolate 1099 at 60 ug/ml after 1 week (reference value: 14 mm)
[23] = test system: Histoplasma capsulatum; assay: Antifungal activity against Histoplasma capsulatum Darling isolate 1098 at 10 ug/ml after 1 week (reference value: 12 mm); conditions: Darling isolate 1098, 168 h, read-out: DIZ
[24] = test system: Histoplasma capsulatum; assay: Antifungal activity against Histoplasma capsulatum Darling isolate 1098 at 40 ug/ml after 3 weeks (reference value: 28 mm); conditions: Darling isolate 1098, 504 h, read-out: DIZ
[25] = test system: Blastomyces dermatitidis; assay: Antifungal activity against Blastomyces dermatitidis Gilchrist & Stokes isolate 1099 at 100 ug/ml after 1 week (reference value: 14 mm)
[26] = test system: Blastomyces dermatitidis; assay: Antifungal activity against Blastomyces dermatitidis Gilchrist & Stokes isolate 1107 at 40 ug/ml after 2 weeks (reference value: 35 mm); conditions: Gilchrist & Stokes isolate 1107, 336 h, read-out: DIZ; method in brief: as §1
[27] = test system: Blastomyces dermatitidis; assay: Antifungal activity against Blastomyces dermatitidis Gilchrist & Stokes isolate 1107 at 10 ug/ml after 2 weeks (reference value: 35 mm); conditions: Gilchrist & Stokes isolate 1107, 336 h, read-out: DIZ; method in brief: as §1
[28] = test system: Histoplasma capsulatum; assay: Antifungal activity against Histoplasma capsulatum Darling isolate 1098 at 100 ug/ml after 3 weeks (reference value: 28 mm)
[29] = test system: Blastomyces dermatitidis; assay: Antifungal activity against Blastomyces dermatitidis Gilchrist & Stokes isolate 1099 at 60 ug/ml after 2 weeks (reference value: 27 mm); method in brief: as §1
[30] = test system: Histoplasma capsulatum; assay: Antifungal activity against Histoplasma capsulatum Darling isolate 1106 at 80 ug/ml after 1 week (reference value: 14 mm)
[31] = test system: Blastomyces dermatitidis; assay: Antifungal activity against Blastomyces dermatitidis Gilchrist & Stokes isolate 1099 at 80 ug/ml after 3 weeks (reference value: 34 mm); conditions: Gilchrist & Stokes isolate 1099, 504 h, read-out: DIZ; method in brief: as §1
[32] = test system: Histoplasma capsulatum; assay: Antifungal activity against Histoplasma capsulatum Darling isolate 1098 at 60 ug/ml after 1 week (reference value: 12 mm)
[33] = test system: Blastomyces dermatitidis; assay: Antifungal activity against Blastomyces dermatitidis Gilchrist & Stokes isolate 1107 at 100 ug/ml after 3 weeks (reference value: 40 mm); conditions: Gilchrist & Stokes isolate 1107, 504 h, read-out: DIZ; method in brief: as §1
[34] = test system: Histoplasma capsulatum; assay: Antifungal activity against Histoplasma capsulatum Darling isolate 1098 at 40 ug/ml after 1 week (reference value: 12 mm); conditions: Darling isolate 1098, 168 h, read-out: DIZ
[35] = test system: Histoplasma capsulatum; assay: Antifungal activity against Histoplasma capsulatum Darling isolate 1098 at 100 ug/ml after 2 weeks (reference value: 21 mm)
[36] = test system: Blastomyces dermatitidis; assay: Antifungal activity against Blastomyces dermatitidis Gilchrist & Stokes isolate 1099 at 40 ug/ml after 2 weeks (reference value: 27 mm); conditions: Gilchrist & Stokes isolate 1099, 336 h, read-out: DIZ; method in brief: as §1
[37] = test system: Histoplasma capsulatum; assay: Antifungal activity against Histoplasma capsulatum Darling isolate 1106 at 40 ug/ml after 2 weeks (reference value: 25 mm)
[38] = test system: Blastomyces dermatitidis; assay: Antifungal activity against Blastomyces dermatitidis Gilchrist & Stokes isolate 1099 at 10 ug/ml after 1 week (reference value: 14 mm); method in brief: as §1
[39] = test system: Blastomyces dermatitidis; assay: Antifungal activity against Blastomyces dermatitidis Gilchrist & Stokes isolate 1099 at 40 ug/ml after 3 weeks (reference value: 34 mm); conditions: Gilchrist & Stokes isolate 1099, 504 h, read-out: DIZ; method in brief: as §1
[40] = Darling isolate 1106, 336 h, read-out: DIZ
[41] = Darling isolate 1098, 168 h, read-out: DIZ
[42] = Darling isolate 1098, 504 h, read-out: DIZ

For `C[C@@H]1[C@H](O)[C@@H](C)/C=C/C=C/C=C/C=C/C=C/C=C/C=C/[C@H](O[C@@H]2O[C@H](C)[C@@H](O)[C@H](N)[C@@H]2O)C[C@@H]2O[C@](O)(C[C@@H](O)C[C@@H](O)[C@H](O)CC[C@@H](O)C[C@@H](O)CC(=O)O[C@H]1C)C[C@H](O)[C@H]2C(=O)O` [AMPHOTERICIN B], the zone of inhibition at 80 µg/mL [1, 40] was 7 mm, the Activity [2] was “Active” and the zone of inhibition at 20 µg/mL [3] was 12 mm. For the same molecule, the Activity [4] was “inactive”, the zone of inhibition at 40 µg/mL [5] was 13 mm and the zone of inhibition at 10 µg/mL [6] was 11 mm. The zone of inhibition at 80 µg/mL [7, 41] was 4 mm, the zone of inhibition at 10 µg/mL [8] was 7 mm and the zone of inhibition at 10 µg/mL [9] was 17 mm. The Activity [10] was “inactive”, the zone of inhibition at 80 µg/mL [11] was 15 mm and the Activity [12] was “inactive”. For the same molecule, the Activity [13] was “inactive”, the zone of inhibition at 60 µg/mL [14] was 4 mm and the zone of inhibition at 10 µg/mL [15] was 12 mm. The Activity [16] was “Active”, the zone of inhibition at 80 µg/mL [17, 42] was 14 mm and the zone of inhibition at 60 µg/mL [18] was 14 mm. The zone of inhibition at 20 µg/mL [19] was 7 mm, the zone of inhibition at 10 µg/mL [20] was 6 mm and the Activity [21] was “inactive”. For the same molecule, the Activity [22] was “Active”, the zone of inhibition at 10 µg/mL [23] was 8 mm and the zone of inhibition at 40 µg/mL [24] was 16 mm. The Activity [25] was “Active”, the zone of inhibition at 40 µg/mL [26] was 14 mm and the zone of inhibition at 10 µg/mL [27] was 9 mm. The zone of inhibition at 100 µg/mL [28, 42] was 14 mm, the Activity [29] was “Active” and the zone of inhibition at 80 µg/mL ([30]; Darling isolate 1106, 168 h, read-out: DIZ) was 5 mm. It also gave a zone of inhibition at 80 µg/mL [31] of 2 mm, a zone of inhibition at 60 µg/mL [32, 41] of 4 mm and a zone of inhibition at 100 µg/mL [33] of 11 mm. For the same molecule, the zone of inhibition at 40 µg/mL [34] was 5 mm, the zone of inhibition at 100 µg/mL ([35]; Darling isolate 1098, 336 h, read-out: DIZ) was 8 mm and the zone of inhibition at 40 µg/mL [36] was 2 mm. For the same molecule, the zone of inhibition at 40 µg/mL [37, 40] was 9 mm, the Activity [38] was “Active” and the zone of inhibition at 40 µg/mL [39] was 4 mm.

For `C[C@@H]1CC[C@@H](c2ccoc2)N2C(O)[C@@](C)(Sc3ccccc3)CC[C@@H]12` (stereo partly drawn), the Activity [1] was “Active”, the Activity [2] was “Active” and the zone of inhibition at 20 µg/mL [3] was 14 mm. The Activity [4] was “Active”, the zone of inhibition at 40 µg/mL [5] was 5 mm and the zone of inhibition at 10 µg/mL [6] was 27 mm. For the same molecule, the Activity [7] was “Active”, the zone of inhibition at 10 µg/mL [8] was 9 mm and the zone of inhibition at 10 µg/mL [9] was 25 mm. For the same molecule, the Activity [10] was “inactive”, the zone of inhibition at 80 µg/mL [11] was 7 mm and the zone of inhibition at 20 µg/mL ([12]; Gilchrist & Stokes isolate 1107, 168 h, read-out: DIZ) was 7 mm. For the same molecule, the Activity [13] was “Active”, the zone of inhibition at 60 µg/mL [14] was 9 mm and the zone of inhibition at 10 µg/mL [15] was 19 mm. For the same molecule, the Activity [16] was “Active”, the Activity [17] was “Active” and the zone of inhibition at 60 µg/mL [18] was 14 mm. The zone of inhibition at 20 µg/mL [19] was 11 mm, the zone of inhibition at 10 µg/mL [20] was 20 mm and the Activity [21] was “Active”. For the same molecule, the Activity [22] was “Active”, the zone of inhibition at 10 µg/mL [23] was 10 mm and the zone of inhibition at 40 µg/mL [24] was 13 mm. The Activity [25] was “Active”, the zone of inhibition at 40 µg/mL [26] was 15 mm and the zone of inhibition at 10 µg/mL [27] was 26 mm. The Activity [28] was “Active”, the zone of inhibition at 60 µg/mL ([29]; Gilchrist & Stokes isolate 1099, 336 h, read-out: DIZ) was 6 mm and the Activity [30] was “Active”. For the same molecule, the zone of inhibition at 80 µg/mL [31] was 4 mm, the Activity [32] was “Active” and the zone of inhibition at 100 µg/mL [33] was 3 mm. For the same molecule, the zone of inhibition at 40 µg/mL [34] was 6 mm, the Activity [35] was “Active” and the zone of inhibition at 40 µg/mL [36] was 10 mm. For the same molecule, the Activity [37] was “inactive”, the zone of inhibition at 10 µg/mL ([38]; Gilchrist & Stokes isolate 1099, 168 h, read-out: DIZ) was 12 mm and the zone of inhibition at 40 µg/mL [39] was 14 mm.
